Test results reported in ChEMBL document CHEMBL1144143, “Phenolic glycosides from Dirca palustris” (J Nat Prod, 1999).
Each block holds one molecule with its values, some of them ahead of it. Activity calls are given as the source filed them. The calls are words filed in the database; no cut-off is given here.

What was measured:
[1] = Antioxidation activity assessed as inhibition of peroxidation of liposome; type: physicochemical; conditions: artificial membrane
How it was run: (§1)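 Fe2+-initiated peroxidation of large unilamellar liposomes made from 1-stearoyl-2-linoleoyl-phosphocholine with the fluorescent probe 3-[p-(6-phenyl)-1,3,5-hexatrienyl]phenylpropionic acid. Liposomes were extruded through a 100 nm membrane. The assay used Chelex-treated HEPES buffer at pH 7.0 with NaCl, at 23 °C, with test agent in DMSO. Reaction was started with 20 µM FeCl2 (final). Fluorescence (excitation 384 nm) was read every 3 min for 21 min. Positive controls were at 10 µM final.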

[2] = biological target: T1, Prostaglandin G/H synthase 1 (Ovis aries) (UniProt P05979); assay: Inhibition of sheep COX1 at 125 ug/mL
T1 sequence (whole entry): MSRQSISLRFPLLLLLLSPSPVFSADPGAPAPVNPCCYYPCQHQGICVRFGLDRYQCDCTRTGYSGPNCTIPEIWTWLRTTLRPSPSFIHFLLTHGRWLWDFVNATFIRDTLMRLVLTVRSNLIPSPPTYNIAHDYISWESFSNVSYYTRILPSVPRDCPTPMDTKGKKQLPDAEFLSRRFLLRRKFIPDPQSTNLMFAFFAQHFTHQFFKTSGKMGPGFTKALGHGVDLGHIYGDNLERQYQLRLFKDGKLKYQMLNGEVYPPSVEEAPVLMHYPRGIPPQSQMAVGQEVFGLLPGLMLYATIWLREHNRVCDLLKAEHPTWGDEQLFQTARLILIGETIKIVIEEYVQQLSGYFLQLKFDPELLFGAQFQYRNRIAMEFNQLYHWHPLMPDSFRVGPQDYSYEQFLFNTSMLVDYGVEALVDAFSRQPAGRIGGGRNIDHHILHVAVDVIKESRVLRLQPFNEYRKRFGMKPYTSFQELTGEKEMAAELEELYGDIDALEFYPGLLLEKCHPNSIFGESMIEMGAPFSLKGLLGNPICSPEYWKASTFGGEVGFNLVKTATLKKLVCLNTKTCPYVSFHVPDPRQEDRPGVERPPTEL
How it was run: (§2)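 COX-I. Initial rate of O2 uptake measured at 37 °C with an oxygen electrode. Mixture: 0.1 M Tris at pH 7.0, 1 mmol phenol, 85 µg hemoglobin and 100 µmol arachidonic acid. Compound was added in DMSO, with a DMSO-only control. Reaction was started with 5-25 µg microsomal protein. Results are expressed as % inhibition.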

[3] = Inhibition of insect cell COX2 at 125 ug/mL
How it was run: (§3)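 COX-II was an insect cell lysate preparation, diluted in Tris at pH 7.0 to about 1.5 mg protein/mL. O2 uptake was measured at 37 °C by oxygen electrode. Mixture: 0.1 M Tris at pH 7.0, phenol, hemoglobin and 100 µmol arachidonic acid. Compound was added in DMSO, and the reaction was started by adding enzyme protein.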

[4] = Antioxidation activity assessed as inhibition of peroxidation of liposome at 2.20 ug/mL; type: physicochemical; conditions: artificial membrane; how it was run: as §1
[5] = biological target: T1, Prostaglandin G/H synthase 1 (Ovis aries); conditions: 180 ug/mL
[6] = biological target: T1, Prostaglandin G/H synthase 1 (Ovis aries); assay: Inhibition of sheep COX1 at 200 ug/mL; how it was run: as §2
[7] = Antioxidation activity assessed as inhibition of peroxidation of liposome at 60 ug/mL; type: physicochemical; conditions: artificial membrane; how it was run: as §1
[8] = Inhibition of insect cell COX2 at 200 ug/mL; how it was run: as §3
[9] = Antioxidation activity assessed as inhibition of peroxidation of liposome at 4.31 ug/mL; type: physicochemical; conditions: artificial membrane; how it was run: as §1
[10] = Antioxidation activity assessed as inhibition of peroxidation of liposome at 1.80 ug/mL; type: physicochemical; conditions: artificial membrane
How it was run: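 Large unilamellar liposomes (100 nm extrusion) of 1-stearoyl-2-linoleoyl phosphatidylcholine carrying a phenylhexatrienyl-phenylpropionic acid fluorescent probe, in Chelex-treated HEPES pH 7.0 with NaCl. Test compound added in DMSO. Peroxidation started with FeCl2 (20 µM Fe2+ final) at 23 °C. Fluorescence (excitation 384 nm) read every 3 min for 21 min; the fall in relative intensity gives the peroxidation rate.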

[11] = biological target: T1, Prostaglandin G/H synthase 1 (Ovis aries); assay: Inhibition of sheep COX1; how it was run: as §2
[12] = biological target: T1, Prostaglandin G/H synthase 1 (Ovis aries); conditions: 2.06 ug/mL
[13] = biological target: T1, Prostaglandin G/H synthase 1 (Ovis aries); conditions: 2.52 ug/mL
[14] = Antioxidation activity assessed as inhibition of peroxidation of liposome at 1.66 ug/mL; type: physicochemical; conditions: artificial membrane; how it was run: as §1

- Activity [1]: Not Active
- inhibition [2]: 9.2%
- Activity [3]: inactive
Molecule: COc1cc(/C=C/CO)c(OC)c(O[C@@H]2O[C@H](CO)[C@@H](O)[C@H](O)[C@H]2O)c1

- inhibition (INH) [4]: 81%
Molecule: Cc1cc(C(C)(C)C)c(O)c(C(C)(C)C)c1 [BUTYLATED HYDROXYTOLUENE]

- inhibition [5]: 52.1%
Molecule: CC(=O)Oc1ccccc1C(=O)O

- inhibition [6]: 12.5%
- inhibition (INH) [7]: 71%
- Activity [8]: inactive
Molecule: COc1cc(O[C@@H]2O[C@H](CO[C@H]3OC[C@@H](O)[C@H](O)[C@H]3O)[C@@H](O)[C@H](O)[C@H]2O)cc2oc(-c3ccc(O)cc3)cc(=O)c12

- inhibition (INH) [9]: 7%
Molecule: VITAMIN E

Molecule: COc1ccc(O)c(C(C)(C)C)c1.COc1ccc(O)cc1C(C)(C)C [BUTYLATED HYDROXYANISOLE]
- inhibition (INH) [10]: 91%

- inhibition (INH) [7]: 67%
- Activity [8]: inactive
- Activity [11]: inactive
Molecule: COc1ccc(-c2cc(=O)c3c(OC)cc(O[C@@H]4O[C@H](CO[C@H]5O[C@H](C)[C@@H](O)[C@H](O)[C@H]5O)[C@@H](O)[C@H](O)[C@H]4O)cc3o2)cc1OC

- inhibition (INH) [7]: 78%
- Activity [8]: inactive
- Activity [11]: inactive
Molecule: COc1ccc(-c2cc(=O)c3c(OC)cc(O[C@@H]4O[C@H](CO[C@H]5OC[C@@H](O)[C@H](O)[C@H]5O)[C@@H](O)[C@H](O)[C@H]4O)cc3o2)cc1

- inhibition (INH) [7]: 98%
- Activity [8]: inactive
- Activity [11]: inactive
Molecule: COc1ccc(-c2cc(=O)c3c(OC)cc(O[C@@H]4O[C@H](CO[C@H]5OC[C@@H](O)[C@H](O)[C@H]5O)[C@@H](O)[C@H](O)[C@H]4O)cc3o2)cc1OC

- inhibition [12]: 53.3%
Molecule: CC(C)Cc1ccc(C(C)C(=O)O)cc1 (configuration not stated)

- inhibition [13]: 58%
Molecule: COc1ccc2cc([C@H](C)C(=O)O)ccc2c1

- inhibition (INH) [14]: 90%
Molecule: CC(C)(C)c1cc(O)ccc1O [E319]
